Test results reported in ChEMBL document CHEMBL4359895, “Discovery and biological evaluation of darolutamide derivatives as inhibitors and down-regulators of wild-type AR and the mutants” (Eur J Med Chem, 2019).
Positions count from the first letter of the chain named. ≈ marks a conversion by molar mass, not a printed value. Calls of active or inactive are those of the source. The rule behind the calls is not given here.

Columns and labels:
LNCaP [1] = assay: Antiproliferative activity against human LNCAP expressing AR assessed as reduction in cell viability incubated for 6 days by CCK-8 assay; type: functional, cell-based; conditions: 144 h
In short: (§1)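 Cell proliferation assay run on LNCaP/AR, VCaP, 22Rv1, PC-3 and L-02 cells, with PC-3 and L-02 serving as AR-independent toxicity controls. IC50 fitted in GraphPad Prism 5 as the mean of at least two experiments, each in duplicate. Deviations under 35%.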

[2] = Solubility of compound in PBS incubated for 24 hrs by HPLC analysis; type: physicochemical
In short: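 Solubility determined in PBS at 25 ℃ by the saturation shake-flask method. Quantified against calibration curves.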

[3] = tested on: T1, Androgen receptor (Homo sapiens), P10275 [F877L]; assay: Inhibition of AR F876L mutant (unknown origin) transfected in human PC3 cells assessed as receptor transactivation at 0.1 to 30 uM incubated for 24 hrs by dual luciferase reporter gene assay; type: cell-based
T1 sequence (whole entry): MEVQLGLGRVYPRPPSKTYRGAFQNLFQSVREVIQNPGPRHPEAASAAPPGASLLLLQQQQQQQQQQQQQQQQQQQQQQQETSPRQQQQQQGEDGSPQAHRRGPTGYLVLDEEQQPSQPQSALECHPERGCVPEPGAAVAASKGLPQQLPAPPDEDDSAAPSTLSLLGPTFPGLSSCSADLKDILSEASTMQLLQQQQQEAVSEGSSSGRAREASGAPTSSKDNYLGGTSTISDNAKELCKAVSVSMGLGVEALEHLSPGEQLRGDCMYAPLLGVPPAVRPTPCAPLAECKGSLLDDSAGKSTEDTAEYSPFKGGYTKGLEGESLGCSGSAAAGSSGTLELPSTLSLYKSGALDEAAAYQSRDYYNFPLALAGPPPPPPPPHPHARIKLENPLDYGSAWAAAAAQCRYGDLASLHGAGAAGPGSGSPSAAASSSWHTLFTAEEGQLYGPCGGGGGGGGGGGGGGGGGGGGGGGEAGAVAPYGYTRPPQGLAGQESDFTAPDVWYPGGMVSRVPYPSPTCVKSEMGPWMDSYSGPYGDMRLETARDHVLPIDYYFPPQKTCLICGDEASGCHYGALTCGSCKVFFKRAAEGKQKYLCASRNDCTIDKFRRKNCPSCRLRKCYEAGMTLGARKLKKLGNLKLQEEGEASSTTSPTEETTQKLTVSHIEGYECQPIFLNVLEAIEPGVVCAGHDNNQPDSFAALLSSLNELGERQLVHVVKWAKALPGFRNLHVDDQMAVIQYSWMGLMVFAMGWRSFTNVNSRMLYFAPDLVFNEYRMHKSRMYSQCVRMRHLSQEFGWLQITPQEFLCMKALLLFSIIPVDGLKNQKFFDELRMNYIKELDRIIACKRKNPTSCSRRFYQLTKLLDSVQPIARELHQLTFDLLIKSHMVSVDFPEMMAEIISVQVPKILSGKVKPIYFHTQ

VCaP [4] = assay: Inhibition of AR splice variant 7 mutant expression in human VCaP cells at 10 to 30 uM incubated for 24 hrs by Western blot analysis analysis; type: functional, cell-based
In short: (§2)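 LNCaP, VCaP and 22Rv1 cells grown in medium with 10% (v/v) FBS. Treated with compounds or DMSO for 24 h. AR-full and AR splice-variant protein then assessed by western blot.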

[5] = Stability of compound in nutrient medium with fetal bovine serum and antibiotic incubated for 6 days by HPLC analysis; conditions: 144 h
L02 = assay: Cytotoxicity against human L02 assessed as reduction in cell viability incubated for 6 days by CCK-8 assay; type: cell-based; conditions: L02, 144 h; in short: as §1
PC-3 = assay: Cytotoxicity against human PC3 assessed as reduction in cell viability incubated for 6 days by CCK-8 assay; type: cell-based; conditions: PC-3, 144 h; in short: as §1
CWR22R = assay: Antiproliferative activity against human 22Rv1 expressing AR assessed as reduction in cell viability incubated for 6 days by CCK-8 assay; type: functional, cell-based; conditions: 22Rv1, 144 h; in short: as §1
[6] = target: T2, Androgen receptor (Homo sapiens) (UniProt P10275); assay: Inhibition of AR (unknown origin) transfected in human PC3 cells assessed as receptor transactivation at 0.1 to 30 uM incubated for 24 hrs by dual luciferase reporter gene assay; type: cell-based
T2 sequence (whole entry): T1 sequence (whole entry) with L877F

[7] = target: T2, Androgen receptor (Homo sapiens); assay: Inhibition of AR in human HEK293 cells assessed as decrease in receptor transactivation at 10 uM incubated for 24 hrs by dual luciferase reporter gene assay; type: cell-based
In short: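 HEK 293 cells transiently co-transfected with wt-AR expression vector and an androgen-responsive luciferase reporter construct. Cells given 2 nM testosterone plus 10 µM test compound (final concentrations). Read-out by luciferase, mean ± SD, n = 3.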

VCaP [8] = assay: Inhibition of AR protein expression in human VCaP cells at 10 to 30 uM incubated for 24 hrs by Western blot analysis; type: functional, cell-based; in short: as §2
LNCaP [9] = assay: Inhibition of AR protein expression in human LNCAP cells at 20 uM incubated for 24 hrs by Western blot analysis; type: functional, cell-based
In short: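 LNCaP cells treated with 20 µM compound or DMSO for 24 h. AR-full protein detected by western blot with tubulin as loading control, then quantified by ImageJ grayscale analysis.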

[10] = target: Bromodomain-containing protein 4 (Homo sapiens) (UniProt O60885); assay: Inhibition of BRD4 (unknown origin) by alpha-screen assay

IC50 (LNCaP [1]) [µM]	solubility at 24 h [2] [µM]	inhibition [3]	Stability [5]	inhibition [6]	inhibition [7]	inhibition [10]	SMILES	inhibition (VCaP [4])	IC50 (L02) [µM]	IC50 (PC-3) [µM]	IC50 (CWR22R) [µM]	inhibition (VCaP [8])	inhibition (LNCaP [9])
0.96	24.5 (≈ 9.27 µg/mL)	Active	Stable	Active	Active	inactive	C[C@@H](Cn1ccc(-c2ccc(C#N)c(Cl)c2)n1)Nc1ncnc2nc[nH]c12	Active	27.9	14.1	4.24	Active	Active
1.08	< 2.52	Active	Stable	Active	Active	inactive	C[C@@H](Cn1ccc(-c2ccc(C#N)c(Cl)c2)n1)Nc1cccc2ncccc12	Active	16.6	7.96	3.92	Active	Active
